IC50 and Km data for four molecules are collected here from ChEMBL document CHEMBL1126590, “32-Methyl-32-oxylanosterols: dual-action inhibitors of cholesterol biosynthesis” (J Med Chem, 1993).

Data set [1] addresses T1, 3-hydroxy-3-methylglutaryl-coenzyme A reductase (Homo sapiens, UniProt P04035).
T1 sequence (P04035 whole entry): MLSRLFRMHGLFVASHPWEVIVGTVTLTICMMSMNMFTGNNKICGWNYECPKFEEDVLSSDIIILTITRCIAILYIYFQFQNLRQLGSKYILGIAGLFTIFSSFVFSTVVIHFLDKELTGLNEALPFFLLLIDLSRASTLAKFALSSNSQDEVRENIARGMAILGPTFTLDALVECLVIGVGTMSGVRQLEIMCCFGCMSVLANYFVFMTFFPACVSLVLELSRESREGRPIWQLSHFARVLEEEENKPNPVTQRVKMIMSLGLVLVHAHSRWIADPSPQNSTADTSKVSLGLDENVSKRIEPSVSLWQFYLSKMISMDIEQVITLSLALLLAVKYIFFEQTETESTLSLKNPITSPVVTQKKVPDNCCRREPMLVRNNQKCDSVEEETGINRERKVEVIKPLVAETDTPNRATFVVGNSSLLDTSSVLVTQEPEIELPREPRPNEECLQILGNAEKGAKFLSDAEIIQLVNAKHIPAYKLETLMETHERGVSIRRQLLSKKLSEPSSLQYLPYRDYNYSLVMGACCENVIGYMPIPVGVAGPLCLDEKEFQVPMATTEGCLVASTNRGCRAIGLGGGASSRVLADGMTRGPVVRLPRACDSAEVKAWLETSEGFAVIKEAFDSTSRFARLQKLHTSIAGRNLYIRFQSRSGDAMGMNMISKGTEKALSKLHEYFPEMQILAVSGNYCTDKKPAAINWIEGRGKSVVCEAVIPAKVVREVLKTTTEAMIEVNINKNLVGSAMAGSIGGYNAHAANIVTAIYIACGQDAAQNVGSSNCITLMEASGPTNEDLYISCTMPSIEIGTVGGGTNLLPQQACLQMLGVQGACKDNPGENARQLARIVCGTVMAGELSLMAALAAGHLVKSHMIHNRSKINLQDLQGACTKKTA
The experiment in a line: Inhibition of HMG-coA Reductase enzyme in chinese hamster ovary cells. The format is cell-based, Cricetulus griseus, CHO. Put shortly:
(§1)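 Cells grown in McCoy's 5a medium with 1% delipidated FBS under 5% CO2 and treated 4 h with compound given as a BSA suspension from an ethanol stock (final BSA 0.5 mg/mL, ethanol ≤0.5%). Cells permeabilized with 30 μg/mL digitonin in CSK buffer pH 6.8, then preincubated 20 min at 37 °C. Conversion of [14C]HMG-CoA to mevalonolactone measured with [3H]mevalonolactone internal standard and TLC separation. Value is the concentration reducing activity to 50% of control.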

Data set [2] concerns the target T1, 3-hydroxy-3-methylglutaryl-coenzyme A reductase. The experiment in a line: Inhibition of HMG-coA Reductase enzyme in AR45 cells. It is filed as cell-based. The method, boiled down:
as §1

Data set [3] concerns the target T2, Lanosterol 14-alpha demethylase (Rattus norvegicus, UniProt Q64654).
T2 sequence (Q64654 whole entry): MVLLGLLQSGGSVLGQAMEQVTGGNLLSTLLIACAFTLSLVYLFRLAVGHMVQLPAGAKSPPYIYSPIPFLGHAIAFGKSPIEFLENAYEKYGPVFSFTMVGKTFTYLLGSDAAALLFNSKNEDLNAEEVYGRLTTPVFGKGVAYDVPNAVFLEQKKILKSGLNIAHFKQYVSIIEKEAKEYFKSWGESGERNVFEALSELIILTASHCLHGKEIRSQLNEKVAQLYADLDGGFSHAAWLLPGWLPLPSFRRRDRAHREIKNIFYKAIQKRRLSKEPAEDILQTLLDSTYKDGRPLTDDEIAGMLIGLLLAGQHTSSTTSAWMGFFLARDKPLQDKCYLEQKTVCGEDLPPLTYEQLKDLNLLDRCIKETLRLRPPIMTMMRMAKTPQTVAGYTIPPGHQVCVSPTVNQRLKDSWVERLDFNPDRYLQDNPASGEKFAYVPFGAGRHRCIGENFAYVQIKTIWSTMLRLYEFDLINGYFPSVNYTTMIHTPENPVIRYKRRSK
The data set can be described thus: (§2) Inhibition rat liver microsome cytochrome P450DM. It is filed as microsomes. The method, boiled down: (§3)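 Buffer: phosphate pH 7.4 with glutathione, EDTA, 20% glycerol, NAD(P)H cofactors, isocitrate/isocitrate dehydrogenase, MgCl2, AY-9944, NaCN. Diene product quantified by UV-HPLC. IC50 taken from linear plots of reciprocal turnover vs inhibitor concentration.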

For data set [4], the target named is Lanosterol 14-alpha demethylase (Cricetulus griseus). The experiment in a line: Inhibition of cytochrome P450DM in intact CHO cells.
Substrate in data set [5]: [H][C@]1([C@]([H])(C)CCCC(C)C)CC[C@@]2(C)C3=C(CC[C@]12C)[C@@]1(C)CC[C@H](O)C(C)(C)C1CC3
The data set is described as §2. It is filed as microsomes. The method, boiled down: as §3

Turning to `CC(C)CCC[C@@H](C)[C@H]1CC[C@@]2(C(C)O)C3=CCC4C(C)(C)[C@@H](O)CC[C@]4(C)C3CC[C@]12C` (stereo in doubt; 17b), the IC50 was 1500 nM in data set [1], > 20000 nM in data set [2], 1600 nM in data set [3] and 300 nM in data set [4].
The matching figures for `CC(=O)[C@@]12CC[C@H]([C@H](C)CCCC(C)C)[C@@]1(C)CCC1C2=CCC2C(C)(C)[C@@H](O)CC[C@]12C` (stereo partly drawn): 1000 nM, > 20000 nM, 9100 nM and 2700 nM.
For `CC(C)CCC[C@@H](C)[C@H]1CC[C@@]2(C(C)O)C3=CCC4C(C)(C)[C@@H](O)CC[C@]4(C)C3CC[C@]12C` (stereo in doubt; 17a), the IC50 in data set [1] was 3000 nM; in data set [2] (ar45), > 20000 nM; in data set [3], 330 nM; in data set [4], 300 nM.

B1: Lanosterol 14-alpha demethylase (Rattus norvegicus) (protein)
chain: MVLLGLLQSGGSVLGQAMEQVTGGNLLSTLLIACAFTLSLVYLFRLAVGHMVQLPAGAKSPPYIYSPIPFLGHAIAFGKSPIEFLENAYEKYGPVFSFTMVGKTFTYLLGSDAAALLFNSKNEDLNAEEVYGRLTTPVFGKGVAYDVPNAVFLEQKKILKSGLNIAHFKQYVSIIEKEAKEYFKSWGESGERNVFEALSELIILTASHCLHGKEIRSQLNEKVAQLYADLDGGFSHAAWLLPGWLPLPSFRRRDRAHREIKNIFYKAIQKRRLSKEPAEDILQTLLDSTYKDGRPLTDDEIAGMLIGLLLAGQHTSSTTSAWMGFFLARDKPLQDKCYLEQKTVCGEDLPPLTYEQLKDLNLLDRCIKETLRLRPPIMTMMRMAKTPQTVAGYTIPPGHQVCVSPTVNQRLKDSWVERLDFNPDRYLQDNPASGEKFAYVPFGAGRHRCIGENFAYVQIKTIWSTMLRLYEFDLINGYFPSVNYTTMIHTPENPVIRYKRRSK
Regarding B1, the Km in data set [5] is 33 µM.
